T cruzi growth-1: inhibitors of T. cruzi proliferation. inhibition, % at 8.34 µM. 5.9% of 77,000 active. AID 624255. T. cruzi beta-gal in NIH3T3, GalScreen luminescence, 90 h;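 active means mean inhibition above about 93%, with at least 55% of replicates each passing it, limit read from the data, passing the limit was not always enough; inconclusive means only one of those two conditions holds; inactive means neither condition holds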
Pf Dd2 inh: P. falciparum Dd2 growth inhibition. activity change, % at 10 µM. SYBR Green, 72 h; active compounds read low. 2.3% of 94,000 active; in the data active means activity change below about -80%; inconclusive means no clear call, values can overlap the other calls
IDH1 mut inh: IDH1 R132H (human) inhibition. O75874. IDH1 R132H reductase, diaphorase/resazurin fluorescence, 60 min. inhibition, % at 10 µM. 0.18% of 70,000 active. AID 624101; in the data active means inhibition above about 34%; inconclusive means no clear call, values can overlap the other calls; inactive means below about 11%
Target sequence (O75874 whole entry R132H): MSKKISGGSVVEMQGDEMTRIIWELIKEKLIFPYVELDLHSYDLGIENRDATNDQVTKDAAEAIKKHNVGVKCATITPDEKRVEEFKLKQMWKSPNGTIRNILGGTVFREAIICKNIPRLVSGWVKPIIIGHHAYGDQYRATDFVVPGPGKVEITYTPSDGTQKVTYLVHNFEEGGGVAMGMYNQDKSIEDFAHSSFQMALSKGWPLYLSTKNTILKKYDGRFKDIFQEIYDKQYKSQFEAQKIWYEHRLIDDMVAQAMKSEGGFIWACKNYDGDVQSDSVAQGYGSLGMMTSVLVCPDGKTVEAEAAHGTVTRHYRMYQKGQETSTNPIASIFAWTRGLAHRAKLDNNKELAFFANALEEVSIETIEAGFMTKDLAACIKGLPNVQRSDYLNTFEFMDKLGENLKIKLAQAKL
KDM4C inh: KDM4C (human) demethylase inhibition. AID 720574. inhibition, % at 12.5 µM. 0.15% of 96,000 active. GST-KDM4C 2-372, H3K9me3 peptide, LANCE TR-FRET;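 active means mean replicate inhibition above about 25%, with at least 55% of replicates also reaching it, limit read from the data, passing the limit was not always enough; inconclusive means only one of those two conditions met; inactive means neither condition met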
Target sequence (Q9H3R0 2-372 limits assumed): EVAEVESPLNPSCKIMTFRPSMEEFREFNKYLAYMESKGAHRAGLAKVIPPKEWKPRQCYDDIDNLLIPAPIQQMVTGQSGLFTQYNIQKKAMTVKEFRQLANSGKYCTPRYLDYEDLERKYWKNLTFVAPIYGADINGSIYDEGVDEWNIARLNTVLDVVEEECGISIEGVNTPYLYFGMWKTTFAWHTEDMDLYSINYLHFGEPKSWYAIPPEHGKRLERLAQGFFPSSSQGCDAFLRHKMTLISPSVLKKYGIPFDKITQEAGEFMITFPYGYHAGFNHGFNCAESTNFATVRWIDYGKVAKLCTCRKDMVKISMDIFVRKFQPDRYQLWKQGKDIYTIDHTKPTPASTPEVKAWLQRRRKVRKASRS
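Test system: N-terminal GST-fused human GASC-1 (KDM4C) fragment, residues 2-372; quantity: GASC-1 enzyme at 10 nM final in reaction; dosing: single dose; schedule: 30 min demethylation and 1 h detection at room temperature; signal: LANCE TR-FRET, excitation 340 nm, emissions 618 and 671 nm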
T cruzi growth-2: blocks T. cruzi growth in NIH3T3 host cells | inhibition, % at 8.35 µM | shares compounds with T cruzi growth-1 | T. cruzi beta-gal in NIH3T3, GalScreen luminescence, 90 h | 72% of 5,600 active;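 active means mean replicate inhibition above about 95% and at least 55% of replicates individually reaching it, limit read from the data; inconclusive means only one of the two criteria is met; inactive means neither criterion is met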
T cruzi growth-3: Trypanosoma cruzi proliferation inhibition; shares compounds with T cruzi growth-1; T. cruzi beta-gal in NIH3T3, GalScreen luminescence, 90 h; inhibition, % at 2.09 µM; 21% of 5,600 active;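 active means mean inhibition above about 95%, with at least 55% of replicates also reaching it, limit read from the data; inconclusive means meets just one of the two conditions; inactive means meets neither condition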
NIH3T3 tox: kills mouse NIH/3T3 fibroblasts. shares compounds with T cruzi growth-1. NIH/3T3 viability, CellTiter-Glo ATP luminescence, 90 h. cytotoxicity (signal decrease), % at 8.35 µM. 14% of 5,600 active. AID 651742;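 active means mean signal decrease across replicates above about 35% based on untreated-well scatter, with enough replicates individually passing, limit read from the data; inconclusive means no rule stated though some were filed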
3T3 cytotox 2: kills mouse NIH/3T3 fibroblasts. shares compounds with T cruzi growth-1. NIH/3T3 viability, CellTiter-Glo ATP luminescence, 90 h. inhibition, % at 24.9 µM. 56% of 5,600 active. AID 651744;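 active means mean loss of cell viability signal at or above a set limit, and enough replicates individually reaching it; inconclusive means meets only the mean limit or only the replicate share; inactive means meets neither condition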
Large screens that a line does not name were inactive (follow-up assays come after a bar, where shown). The list is not random: actives were taken first. Their share in the collection is about 5.9%.

Cc1cc([N+](=O)[O-])ccc1NC(=O)CSc1nnc(-c2ccccc2)o1	none (no result: T cruzi growth-1, Pf Dd2 inh, KDM4C inh)
C[C@@H]1CCCCO[C@H](CN(C)Cc2ccccc2)[C@H](C)CN([C@@H](C)CO)C(=O)c2cc(NS(=O)(=O)c3ccc(Cl)cc3)ccc2O1	T cruzi growth-1 102.5 | T cruzi growth-2 inactive | T cruzi growth-3 inactive | NIH3T3 tox inactive | 3T3 cytotox 2 102.8
C[C@@H]1CCCCO[C@H](CN(C)S(C)(=O)=O)[C@H](C)CN([C@@H](C)CO)C(=O)c2cc(N(C)C)ccc2O1	T cruzi growth-1 108 | T cruzi growth-2 inactive | T cruzi growth-3 inactive | NIH3T3 tox inactive | 3T3 cytotox 2 inactive
C/C=C/c1ccc2c(c1)O[C@H](CN(C)Cc1ccccc1F)[C@H](C)CN([C@@H](C)CO)S2(=O)=O	T cruzi growth-1 119.8 | T cruzi growth-2 110.8 | T cruzi growth-3 inactive | NIH3T3 tox 35.9 | 3T3 cytotox 2 104.7
COC(=O)c1ccccc1NC(=O)C(C)NS(=O)(=O)c1ccc(F)cc1 (stereo not drawn)	none (no result: T cruzi growth-1, Pf Dd2 inh, KDM4C inh)
O=C(C1CCCC1)N1CCCCN2[C@H](CO)[C@H](c3ccc(C#CC4CC4)cc3)[C@H]2C1	T cruzi growth-1 113 (no result: IDH1 mut inh, KDM4C inh) | T cruzi growth-2 104 | T cruzi growth-3 inactive | NIH3T3 tox inactive | 3T3 cytotox 2 37
C[C@@H]1CN([C@H](C)CO)C(=O)c2cc(NC(=O)c3ccccc3)ccc2O[C@@H](C)CCCCO[C@H]1CN(C)Cc1ccccc1	T cruzi growth-1 103 (no result: IDH1 mut inh) | T cruzi growth-2 113 | T cruzi growth-3 inactive | NIH3T3 tox inactive | 3T3 cytotox 2 89
CCc1csc(N2[C@@H](C#N)[C@H](c3ccc(-c4ccc(F)cc4)cc3)[C@@H]2CO)n1	T cruzi growth-1 105 (no result: IDH1 mut inh) | T cruzi growth-2 102 | T cruzi growth-3 inactive | NIH3T3 tox inactive | 3T3 cytotox 2 inactive
COc1ccc(C(=O)Oc2ccc(C)c3c2C(=O)OC(C)C3)c2c1C(=O)OC(C)C2 (stereo not drawn)	none (no result: T cruzi growth-1, Pf Dd2 inh, KDM4C inh)
N#C[C@@H]1[C@@H](c2ccc(C3=CCCCC3)cc2)[C@H](CO)N1C(=O)c1cccc(F)c1	T cruzi growth-1 100 (no result: IDH1 mut inh) | T cruzi growth-2 inactive | T cruzi growth-3 inactive | NIH3T3 tox inactive | 3T3 cytotox 2 76
CC1=CC(O)C2/C=C/CCC3OC3(C)C(O)CC(=O)C23C(=O)NC(CC(C)C)C13 (stereo not drawn)	none (no result: T cruzi growth-1, Pf Dd2 inh, KDM4C inh)
C[C@@H]1O[C@@H](O[C@H]2[C@@H](O)[C@@H](C)O[C@@H](O[C@H]3[C@H](O)[C@@H](O)[C@H](O[C@H]4CC[C@@]5(C)C(CC[C@]6(C)C5C=CC5=C7CC(C)(C)CC[C@]7(CO)CC[C@]56C)[C@]4(C)CO)O[C@@H]3CO)[C@@H]2O[C@@H]2O[C@H](CO)[C@@H](O)[C@H](O)[C@H]2O)[C@H](O)[C@H](O)[C@H]1O (stereo partly drawn)	none (no result: T cruzi growth-1, Pf Dd2 inh, KDM4C inh)
CC(C)C(NCCC(O)c1ccc(Br)cc1)C(=O)O (stereo not drawn)	none (no result: T cruzi growth-1, Pf Dd2 inh, KDM4C inh)
COc1ccc(NC(=S)N(C)Cc2c(C)nn(C)c2C)c(OC)c1	none (no result: T cruzi growth-1, Pf Dd2 inh, KDM4C inh)
COC(=O)CN(c1ccc2c(c1)OCCO2)S(C)(=O)=O	none (no result: T cruzi growth-1, Pf Dd2 inh, KDM4C inh)
C[C@@H]1CN([C@@H](C)CO)C(=O)c2cc(NC(=O)Nc3cccc4ccccc34)ccc2O[C@@H]1CN(C)Cc1ccc(C(F)(F)F)cc1	T cruzi growth-1 105.9 | T cruzi growth-2 105.6 | T cruzi growth-3 107.1 | NIH3T3 tox 52.8 | 3T3 cytotox 2 46.0
Cc1ccc(-c2ccc3c(c2)O[C@H](CN(C)Cc2cccnc2)[C@H](C)CN([C@@H](C)CO)S3(=O)=O)cc1	T cruzi growth-1 107.5 | T cruzi growth-2 96.9 | T cruzi growth-3 inactive | NIH3T3 tox 45.6 | 3T3 cytotox 2 95.4
CCNC(=O)c1c(NC(=O)C(C)Oc2ccccc2F)sc2c1CCCC2 (stereo not drawn)	none (no result: T cruzi growth-1, Pf Dd2 inh, KDM4C inh)
CO[C@@H]1CN(C)C(=O)c2ccc(NC(=O)c3nc4ccccc4s3)cc2OC[C@@H](C)N(Cc2ccncc2)C[C@@H]1C	none (no result: T cruzi growth-1)
COc1ccc(S(=O)(=O)Nc2ccc3c(c2)C(=O)N([C@@H](C)CO)C[C@@H](C)[C@@H](CN(C)S(=O)(=O)c2ccc(Cl)cc2)OCCCC[C@@H](C)O3)cc1	none
C[C@H](CO)N1C[C@H](C)[C@H](CN(C)Cc2ccc(C(F)(F)F)cc2)Oc2c(NC(=O)Nc3cccc4ccccc34)cccc2C1=O	T cruzi growth-1 111.0 (no result: IDH1 mut inh) | T cruzi growth-2 102.8 | T cruzi growth-3 inactive | NIH3T3 tox inactive | 3T3 cytotox 2 29.9
N#C[C@@H]1[C@H](c2ccc(C#Cc3ccccc3F)cc2)[C@H](CO)N1C(=O)C1CC1	T cruzi growth-1 100 (no result: IDH1 mut inh) | T cruzi growth-2 102 | T cruzi growth-3 110 | NIH3T3 tox inactive | 3T3 cytotox 2 44
COc1cc2c(cc1OC)N1C(=O)C[C@]34C=CCN5CC[C@@H]2[C@@H](CC3)[C@]514	none (no result: T cruzi growth-1, Pf Dd2 inh, KDM4C inh)
C=CC(C)(O)C(O)CC1C(=C)CCC2C(C)(C(=O)O)CCCC12C (stereo not drawn)	none (no result: T cruzi growth-1, Pf Dd2 inh, KDM4C inh)
O=P(O)(C1Cc2ccccc2C1)C(O)c1ccco1 (stereo not drawn)	none (no result: T cruzi growth-1, Pf Dd2 inh, KDM4C inh)
OC[C@@H]1[C@H](c2ccc(-c3ccccc3F)cc2)[C@@H]2CN(Cc3ccncc3)CCCCN12	T cruzi growth-1 inconclusive (no result: IDH1 mut inh) | T cruzi growth-2 107 | T cruzi growth-3 inactive | NIH3T3 tox inactive | 3T3 cytotox 2 90
C[C@@H]1CN([C@@H](C)CO)S(=O)(=O)c2ccc(-c3cccnc3)cc2O[C@@H]1CN(C)Cc1cccnc1	none (no result: IDH1 mut inh)
Cc1ccccc1S(=O)(=O)N1C[C@@H](O)COC[C@@H]2O[C@H](CC(=O)N3CCN(C)CC3)CC[C@H]21	T cruzi growth-1 inconclusive (no result: Pf Dd2 inh, IDH1 mut inh) | T cruzi growth-2 inactive | T cruzi growth-3 inactive | NIH3T3 tox inactive | 3T3 cytotox 2 inactive
O=C(CSc1nnnn1-c1ccccc1)Nc1ccc(Br)cc1F	none (no result: T cruzi growth-1, Pf Dd2 inh, KDM4C inh)
C[C@@H]1CN([C@@H](C)CO)C(=O)c2cc(/C=C/c3ccccc3)cnc2O[C@@H]1CN(C)Cc1ccccc1F	T cruzi growth-1 108 | T cruzi growth-2 114 | T cruzi growth-3 inactive | NIH3T3 tox inactive | 3T3 cytotox 2 56
